Experiment [1] concerns MDA-MB-231. Nature of the experiment: Cytotoxicity against breast cancer MDA-MB-231 cell line by MTT assay. Format: functional, cell-based. Conditions: Homo sapiens. In short, it runs like this: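 MDA-MB-231 cells were screened by MTT in an automated format across decreasing compound concentrations. Viability was expressed as % of untreated control, with 70% of control as the arbitrary cutoff for reduced viability at 10 µM. IC50 values are approximate and were assigned to concentration ranges.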

Experiment [2] deals with RBL-2H3. Nature of the experiment: Cytotoxicity against basophilic leukemia RBL 2H3 cell line by MTT assay at 100 uM. It is filed as functional, Rattus norvegicus. In short, it runs like this:
(§1)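 Cells were exposed to compound at 100 µM for 48 h. Values are % viability relative to untreated control cells, given as mean ± SEM of four determinations.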
In general terms: Formazan colour is commonly taken as a measure of viable cells.

The test system of experiment [3] is SH-SY5Y. Put plainly: Cytotoxicity against neuroblastoma SHSY5Y cell line by MTT assay at 100 uM. It is filed as functional, Homo sapiens. In a few lines: as §1
The subject of experiment [4] is FG2. Nature of the experiment: Cytotoxicity against human pancreatic carcinoma FG2 cell line by MTT assay at 100 uM. Format: functional. In a few lines: as §1
In experiment [5] the test system is MDA-MB-231. Nature of the experiment: Cytotoxicity against breast cancer MDA-MB-231 cell line by MTT assay at 100 uM. It is filed as functional, Homo sapiens. In short, it runs like this: as §1

Here are results for 76 molecules from ChEMBL document CHEMBL1148612, “Rapid synthesis of triazole-modified resveratrol analogues via click chemistry” (J Med Chem, 2006).

Take `COc1cc(OC)cc(-n2cc(-c3ccc(O)c(OC)c3)nn2)c1`: the IC50 (commonly the concentration at which inhibition is half-maximal) in experiment [1] amounted to 10 µM.
Take `COc1cc(-n2cc(-c3ccc(N)cc3)nn2)cc(OC)c1OC`: the IC50 in experiment [1] is more than 10 µM.
`COc1ccc(-n2cc(-c3ccc(O)c(OC)c3)nn2)cc1` came in with an IC50 in experiment [1] of more than 10 µM.
Regarding `Nc1ccc(-c2cn(-c3c(O)c(F)cc(F)c3F)nn2)cc1`, the half-inhibitory concentration (IC50) in experiment [1] was more than 10 µM.
`COc1ccc(-c2cn(-c3cc(OC)c(OC)c(OC)c3)nn2)cc1` yielded a 50% inhibitory concentration (IC50) in experiment [1] of more than 10 µM.
In experiment [1], `Oc1cc(O)cc(-c2cn(-c3ccc(Oc4ccccc4)cc3)nn2)c1` displayed a concentration for half-maximal inhibition (IC50) of more than 10 µM.
`Oc1ccc(-n2cc(-c3cc(O)cc(O)c3)nn2)cc1`: the Activity in experiment [2] was 114%; in experiment [3], 86.6%; in experiment [4], 91.9%; in experiment [5], 95.5%.
Take `COc1ccc(-c2cn(-c3ccc(OC(F)(F)F)cc3)nn2)cc1`: it took 1 µM to reach half-maximal inhibition in experiment [1] (IC50).
In turn, `COc1cc(-c2cn(-c3ccc(Oc4ccccc4)cc3)nn2)cc(OC)c1OC` gave an IC50 in experiment [1] of 10 µM.
In the case of `COc1ccc(-c2cn(-c3ccc(OC)c(OC)c3)nn2)cc1`, in experiment [1], the IC50 was more than 10 µM.
On the same count and under the same terms, in the case of `COc1ccc(-c2cn(-c3ccc(OC(F)(F)F)cc3)nn2)cc1OC` it was more than 1 µM.
`COc1ccc(-c2cn(-c3ccc(OC)c(OC)c3)nn2)cc1O` had an IC50 in experiment [1] of more than 0.1 µM.
As for `COc1ccc(-c2cn(-c3cc(O)cc(O)c3)nn2)cc1`, the Activity is 99.6% in experiment [2], 62.2% in experiment [3], 83.7% in experiment [4] and 72.2% in experiment [5].
Consider `COc1ccc(-n2cc(-c3cc(OC)c(OC)c(OC)c3)nn2)cc1`, for which, in experiment [1], the IC50 was more than 10 µM.
`COc1cc(-c2cn(-c3cc(OC)c(OC)c(OC)c3)nn2)ccc1O` came in with an IC50 in experiment [1] of more than 10 µM.
Consider `Nc1ccc(-c2cn(-c3ccc4c(c3)OCO4)nn2)cc1`, for which, in experiment [1], the IC50 was more than 10 µM.
Same read-out and setting: the result for `COc1ccc(-n2cc(-c3cc(O)cc(O)c3)nn2)cc1O` reads more than 10 µM; that for `COc1ccc(-c2cn(-c3ccc(Oc4ccccc4)cc3)nn2)cc1`, more than 0.1 µM.
Molecule `COc1cc(-c2cn(-c3ccc4c(c3)OCO4)nn2)ccc1O` registered a half-maximal inhibitory concentration (IC50) in experiment [1] of more than 10 µM.
For the molecule `COc1cc(OC)cc(-c2cn(-c3c(O)c(F)cc(F)c3F)nn2)c1`, the IC50 in experiment [1] was more than 10 µM.
Still for that read-out and setting: in the case of `Oc1cc(O)cc(-c2cn(-c3ccc4c(c3)OCO4)nn2)c1` it was more than 1 µM.
As for `COc1ccc(-c2cn(-c3ccc(OC)cc3)nn2)cc1`, in experiment [1], the IC50 is more than 0.1 µM.
As to `COc1cc(OC)cc(-n2cc(-c3ccc(OC)c(OC)c3)nn2)c1`, the IC50 in experiment [1] was more than 1 µM.
The molecule `COc1ccc(-n2cc(-c3ccc(N)cc3)nn2)cc1OC` displayed a concentration for half-maximal inhibition (IC50) in experiment [1] of more than 10 µM.
For `COc1ccc(-c2cn(-c3cc(OC)cc(OC)c3)nn2)cc1`, the Activity in experiment [2] is recorded as 113%; in experiment [3], 85.9%; in experiment [4], 100.8%; in experiment [5] it was 99.3%.
Consider `COc1cc(OC)cc(-n2cc(-c3cc(OC)c(OC)c(OC)c3)nn2)c1`, for which the IC50 in experiment [1] was more than 1 µM.
With `COc1cc(OC)cc(-c2cn(-c3ccc(OC(F)(F)F)cc3)nn2)c1`, the IC50 in experiment [1] was more than 1 µM.
For the molecule `COc1cc(-c2cn(-c3cc(OC)c(OC)c(OC)c3)nn2)cc(OC)c1OC`, the half-inhibitory concentration (IC50) in experiment [1] was more than 10 µM.
In experiment [1], `Oc1cc(O)cc(-c2cn(-c3ccc(OC(F)(F)F)cc3)nn2)c1` showed an IC50 of more than 10 µM.
Still for that read-out and setting: in the case of `COc1cc(-c2cn(-c3c(O)c(F)cc(F)c3F)nn2)ccc1O` it was 10 µM.
`COc1ccc(-c2cn(-c3ccc(Oc4ccccc4)cc3)nn2)cc1O`: in experiment [1], the half-inhibitory concentration (IC50) is more than 10 µM.
For the molecule `COc1ccc(-c2cn(-c3ccc4c(c3)OCO4)nn2)cc1`, the IC50 in experiment [1] is 1 µM. This counts as single-digit micromolar.
Regarding `Oc1ccc(-c2cn(-c3cc(O)cc(O)c3)nn2)cc1`, the Activity in experiment [2] was found to be 110%; in experiment [3], 93.4%; in experiment [4], 93.7%; in experiment [5] it was 97%.
`COc1ccc(-n2cc(-c3cc(O)cc(O)c3)nn2)c(OC)c1` yielded an IC50 in experiment [1] of 10 µM.
For `COc1ccc(-n2cc(-c3ccc(O)c(OC)c3)nn2)cc1O`, the half-inhibitory concentration (IC50) in experiment [1] was more than 10 µM.
In experiment [1], `COc1ccc(-c2cn(-c3ccc(OC)cc3OC)nn2)cc1` came in with an IC50 of more than 10 µM.
Same read-out and setting: the result for `COc1ccc(-c2cn(-c3ccc(OC(F)(F)F)cc3)nn2)cc1O` reads more than 10 µM; that for `COc1cc(OC)cc(-n2cc(-c3cc(O)cc(O)c3)nn2)c1`, more than 10 µM.
For `COc1ccc(-n2cc(-c3cc(O)cc(O)c3)nn2)cc1OC`, the IC50 in experiment [1] is more than 10 µM.
Still for that read-out and setting: the result for `COc1cc(OC)cc(-c2cn(-c3cc(OC)c(OC)c(OC)c3)nn2)c1` reads more than 10 µM; that for `COc1ccc(-n2cc(-c3ccc(N)cc3)nn2)cc1O`, more than 10 µM.
Same read-out and setting: in the case of `COc1ccc(-n2cc(-c3cc(OC)c(OC)c(OC)c3)nn2)cc1O` it was 10 µM; in that of `COc1ccc(-n2cc(-c3ccc(OC)c(O)c3)nn2)cc1`, more than 10 µM; in that of `COc1ccc(-c2cn(-c3ccc4c(c3)OCO4)nn2)cc1O`, more than 10 µM.
As to `COc1cc(OC)cc(-c2cn(-c3ccc4c(c3)OCO4)nn2)c1`, in experiment [1], the 50% inhibitory concentration (IC50) was more than 10 µM.
On to `Nc1ccc(-c2cn(-c3ccc(Oc4ccccc4)cc3)nn2)cc1`, for which, in experiment [1], the IC50 is more than 10 µM.
Turning to `COc1ccc(-n2cc(-c3cc(O)cc(O)c3)nn2)cc1`, in experiment [1], the IC50 was more than 10 µM.
`COc1ccc(-n2cc(-c3ccc(N)cc3)nn2)c(OC)c1` had an IC50 in experiment [1] of more than 10 µM.
`COc1ccc(-n2cc(-c3ccc(OC)c(OC)c3)nn2)cc1` gave an IC50 in experiment [1] of more than 0.1 µM.
Molecule `COc1cc(OC)cc(-c2cn(-c3cc(OC)cc(OC)c3)nn2)c1` displayed an IC50 in experiment [1] of more than 10 µM.
As for `COc1ccc(-c2cn(-c3ccc(Oc4ccccc4)cc3)nn2)cc1OC`, it took 10 µM to reach half-maximal inhibition in experiment [1] (IC50). This counts as double-digit micromolar.
With `COc1ccc(-c2cn(-c3ccc4c(c3)OCO4)nn2)cc1OC`, the midpoint of inhibition in experiment [1], the IC50, lay at 10 µM.
With `COc1cc(OC)cc(-c2cn(-c3ccc(OC)c(O)c3)nn2)c1`, in experiment [1], the IC50 was more than 10 µM.
Same read-out and setting: in the case of `Nc1ccc(-c2cn(-c3ccc(OC(F)(F)F)cc3)nn2)cc1` it was more than 0.01 µM.
For the molecule `COc1cc(-n2cc(-c3cc(O)cc(O)c3)nn2)cc(OC)c1OC`, the IC50 in experiment [1] is more than 10 µM.
As for `COc1cc(OC)cc(-c2cn(-c3ccc(OC)cc3OC)nn2)c1`, the IC50 in experiment [1] is more than 10 µM.
In turn, `COc1cc(OC)cc(-n2cc(-c3ccc(N)cc3)nn2)c1` came in with an IC50 in experiment [1] of more than 10 µM.
In experiment [1], `COc1ccc(-c2cn(-c3c(O)c(F)cc(F)c3F)nn2)cc1O` returned an IC50 of more than 10 µM.
`COc1ccc(-n2cc(-c3ccc(OC)c(O)c3)nn2)c(OC)c1` returned an IC50 in experiment [1] of more than 10 µM.
In experiment [1], `COc1cc(OC)cc(-c2cn(-c3ccc(Oc4ccccc4)cc3)nn2)c1` returned an IC50 of more than 10 µM.
`COc1ccc(-c2cn(-c3ccc(OC)c(O)c3)nn2)cc1O` showed an IC50 in experiment [1] of more than 10 µM.
Regarding `COc1cc(OC)cc(-n2cc(-c3ccc(OC)c(O)c3)nn2)c1`, the IC50 in experiment [1] is more than 10 µM.
Same read-out and setting: the result for `COc1ccc(-n2cc(-c3cc(OC)c(OC)c(OC)c3)nn2)c(OC)c1` reads more than 10 µM.
In turn, `COc1ccc(-n2cc(-c3ccc(N)cc3)nn2)cc1` showed an IC50 in experiment [1] of more than 0.1 µM.
In experiment [1], `COc1cc(-c2cn(-c3ccc(OC(F)(F)F)cc3)nn2)cc(OC)c1OC` yielded an IC50 of more than 10 µM.
`COc1ccc(-n2cc(-c3cc(OC)cc(OC)c3)nn2)cc1`: the Activity in experiment [2] amounted to 116%; in experiment [3] it was 78.6%; in experiment [4], 88.2%; in experiment [5], 93.2%.
As for `COc1ccc(-c2cn(-c3c(O)c(F)cc(F)c3F)nn2)cc1`, the 50% inhibitory concentration (IC50) in experiment [1] is more than 1 µM.
In turn, `COc1ccc(-c2cn(-c3cc(OC)c(OC)c(OC)c3)nn2)cc1O` yielded a half-maximal inhibitory concentration (IC50) in experiment [1] of more than 10 µM.
Still for that read-out and setting: the result for `COc1cc(-c2cn(-c3ccc4c(c3)OCO4)nn2)cc(OC)c1OC` reads 10 µM; that for `COc1cc(OC)cc(-c2cn(-c3ccc(OC)c(OC)c3)nn2)c1`, 10 µM; that for `COc1cc(-c2cn(-c3ccc(OC(F)(F)F)cc3)nn2)ccc1O`, 10 µM.
The same measure, in the same setting: the result for `COc1ccc(-c2cn(-c3ccc(OC)c(O)c3)nn2)cc1` reads more than 0.1 µM; that for `COc1ccc(-n2cc(-c3ccc(OC)c(OC)c3)nn2)cc1O`, more than 1 µM.
On to `COc1ccc(-c2cn(-c3ccc(N)cc3)nn2)cc1O`, for which the half-inhibitory concentration (IC50) in experiment [1] is more than 10 µM.
Take `COc1ccc(-c2cn(-c3ccc(N)cc3)nn2)cc1`: the IC50 in experiment [1] was more than 0.1 µM.
Regarding `Oc1ccc(/C=C/c2cc(O)cc(O)c2)cc1` [RESVERATROL], the Activity was 52.1% in experiment [2], 33.5% in experiment [3], 42.2% in experiment [4] and 67.9% in experiment [5].
